From PubChem BioAssay
SKN-1 inh – C. elegans SKN-1 inhibition. AID 624304. C. elegans VP596 Pgst-4::GFP/RFP ratio, acrylamide-induced, 24 h. 360,000 compounds, 0.49% hits. inhibition, % at 21.8 µM;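 active = interference check ratio from 0.5 to 1.5 plus GFP to RFP signal ratio inhibition reaching or exceeding a fixed threshold, cut at about 30% in these data, passing the limit was not always enough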
MT1-MMP act inh – blocks activation of human MT1-MMP | P50281 | HT1080 RFP-PRO-GFP cells, GFP/RFP ratio fluorescence, overnight; percent of plate control window, DMSO zero | GFP/RFP ratio change, % at 20 µM | 360,000 compounds, 0.061% hits | AID 651647;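 active = GFP/RFP ratio change of at least 30% with cell ATP level not reduced by more than half and red fluorescence within 50% of control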
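Test system: HT1080 cells expressing an RFP-PRO-GFP fluorescent reporter construct / Compound dosing: single-point 20 µM compound, 1% DMSO / Schedule: cells overnight before dosing, compound overnight, 37 °C, 5% CO2 / Evaluation: GFP/RFP fluorescence ratio / Control set: DMSO and RFP-L50D-GFP cell wells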
Tn7 DDE FP – disrupts Tn7 cyclic peptide binding to fibrin D-Dimer-E complex | P02675 | FP displacement of FITC-Tn7 peptide from fibrin DD(E); 0% = median of compound wells per plate | inhibition, % at 8.3 µM | 370,000 compounds, 0.13% hits | AID 720508;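 active = inhibition above the mean of compounds falling within the control limits plus 3 SD of them, cut at about 14% in these data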;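 also: 0% = plate median of compound wells and 100% = 10 µM Aha-Tn7 peptide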
Target sequence (P02675 whole entry, looked up): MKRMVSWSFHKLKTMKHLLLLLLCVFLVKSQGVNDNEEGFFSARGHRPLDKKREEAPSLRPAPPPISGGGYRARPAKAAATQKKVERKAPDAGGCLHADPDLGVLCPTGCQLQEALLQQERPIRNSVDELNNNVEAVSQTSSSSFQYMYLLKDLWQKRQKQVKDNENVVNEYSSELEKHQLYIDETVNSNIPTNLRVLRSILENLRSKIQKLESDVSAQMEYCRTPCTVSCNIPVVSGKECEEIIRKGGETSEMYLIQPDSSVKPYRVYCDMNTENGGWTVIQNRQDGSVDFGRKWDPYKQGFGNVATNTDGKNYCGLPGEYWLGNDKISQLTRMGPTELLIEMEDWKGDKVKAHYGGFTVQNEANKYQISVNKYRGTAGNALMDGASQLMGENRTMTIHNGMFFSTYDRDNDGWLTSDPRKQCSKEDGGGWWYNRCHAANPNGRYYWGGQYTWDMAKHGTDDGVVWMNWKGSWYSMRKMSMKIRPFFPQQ
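Test system: human clot-derived fibrin DD(E) complex / Quantity: 2 µM final DD(E) protein / Incubation: 10 min plus 3 h, room temperature / Measured by: fluorescence polarization / Benchmarks: high control of 10 µM Aha-Tn7 peptide / Replicates: singlicate testing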
DDE Tn6 FP inh – disrupts Tn6 cyclic peptide binding to fibrin D-Dimer-E complex. P02675. Fibrin DD(E) TRITC-Tn6 fluorescence polarization displacement. inhibition, % at 8.3 µM. 370,000 compounds, 0.21% hits;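 active = inhibition above a per-campaign cutoff: mean of compounds within control limits plus 3 SD, cut at about 15% in these data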;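 also: 0% = median of all compound wells on the plate and 100% = blocking peptide control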
Tn7 DDE conf – DD(E)-Tn7 binding inhibition, FP confirmation; shares compounds with Tn7 DDE FP; FP displacement of TRITC-Tn7 peptide from DD(E); 0% set at plate's compound-well median; 460 compounds, 5% hits; AID 720628; inhibition, % at 8.3 µM;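 active = inhibition above the campaign cutoff, the mean of compounds within control limits plus 3 SD, cut at about 14% in these data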;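 also: 100% = median FP of high control wells holding Aha-Tn7 inhibitor peptide; displacers lower polarization since freed probe rises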
DDE Tn7 FP ctr – DD(E)-Tn7 binding inhibition, counter-screen | fibrin DD(E), TRITC-Tn7 probe displacement, fluorescence polarization | inhibition, % at 8.3 µM | shares compounds with Tn7 DDE FP | 460 compounds, 3% hits;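 active = inhibition above the cutoff, the mean of compounds lying between the control bounds plus 3 SD of those compounds, cut at about 17% in these data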;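 also: 0% = median of compound sample wells and 100% = excess unlabeled Aha-Tn7 peptide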
Starred values were filed as active, the others as inactive; nt = not tested or not shown. An excerpt weighted towards active compounds, which were near 0.84% of everything screened.

SMILES	SKN-1 inh	MT1-MMP act inh	Tn7 DDE FP	DDE Tn6 FP inh	Tn7 DDE conf	DDE Tn7 FP ctr
COC(=O)C[C@H]1CC[C@@H](NC(=O)Nc2c(C)noc2C)[C@@H](CO)O1	1	3	-1	9	nt	nt
CC(C)c1ccccc1NC(=O)CSc1n[nH]c(=O)n1C1CC1	4	5	14*	-7	4	-6
CC(=O)Nc1ccc(NC(=S)NC(=O)c2cc3ccccc3o2)cc1	-6	5	1	-2	nt	nt
COc1cc([N+](=O)[O-])ccc1NC(=S)NNC(=O)CCC(=O)Nc1ccccc1Cl	5	5	15*	5	7	-1
N/C(=N\OC(=O)c1ccc(Cl)cc1Cl)c1ccc(Cl)cc1	-14	nt	11	1	nt	nt
COc1ccccc1NC(=O)c1cc(S(=O)(=O)N2CCCC2)cn1C	-7	-5	15*	4	-5	-6
COc1ccc(Cn2cc(CN3[C@H](C)COc4cc(Br)ccc4S3(=O)=O)nn2)cc1	nt	nt	1	3	nt	nt
CC(=O)Nc1ccc(NC(=O)c2c([N+](=O)[O-])cnn2C)cc1	-5	4	15*	5	3	2
O=C(c1ccccc1)c1ccc(O)cc1O	-46	-120	34*	0	12	-12
O=C(Nc1ccc(F)cc1F)Nc1sccc1-c1nc2ccccc2s1	13	-5	15*	-1	8	1
CC(=O)Nc1c2c(nn1-c1ccccc1C)CS(=O)(=O)C2	-2	-5	-8	-6	nt	nt
Nc1cc(=O)[nH]c(SCC(=O)Nc2ccc(S(=O)(=O)N3CCCCC3)cc2)n1	5	2	-2	5	nt	nt
C=CCNS(=O)(=O)c1ccc(OCC(=O)OC)cc1	2	3	16*	-1	-7	-8
FC(F)(F)c1cnc(Sc2ncn[nH]2)c(Cl)c1	0	-1	-6	-4	nt	nt
CN1CCN(C(=O)c2ccccc2N(Cc2ccccc2)S(=O)(=O)c2ccccc2)CC1	-27	-19	-2	4	nt	nt
C#CCn1cc(/C=N/NC(=O)c2cc3ccccc3o2)c2ccccc21	12	-1	18*	-2	14*	2
CCn1c(=O)cc(SCC(=O)Nc2cccnc2)c2ccccc21	-6	12	14*	-2	2	-1
COc1cc(NC(=O)CSCC(=O)N(C)C2CCCCC2)cc(OC)c1	7	-2	-12	-3	nt	nt
Cc1cc(Br)cn2c(Cc3cccc(F)c3)c(-c3ccco3)nc12	nt	nt	0	0	nt	nt
O=C(NNC(=O)c1cc(-c2ccccc2)nc2ccccc12)c1csc(N2CCOCC2)n1	-36	4	15*	-2	-1	-18
O=C(c1cccc(S(=O)(=O)N2CCc3ccccc32)c1)N1CCN(c2ccccc2)CC1	5	-1	4	-1	nt	nt
NCCCC[C@H]1CN=C(N)N1CCC12CC3CC(CC(C3)C1)C2	4	6	-5	8	nt	nt
COC(=O)[C@H](CC(C)C)N(Cc1cn(Cc2ccc(C)cc2)nn1)S(=O)(=O)c1ccc(F)cc1Br	nt	nt	1	-5	nt	nt
COc1ccc(Cn2nnnc2C(c2ccc3ncccc3c2)N2CCN(C3CCCCC3)CC2)cc1 (stereo not given)	-2	1	14*	4	0	1
COCCCNC(=S)NNC(=O)c1ccccn1	10	-1	16*	3	7	-4
SMILES	SKN-1 inh	MT1-MMP act inh	Tn7 DDE FP	DDE Tn6 FP inh	Tn7 DDE conf	DDE Tn7 FP ctr
CC1COCC(C)N1C(=O)c1cccnc1 (stereo not given)	1	-2	-1	-5	nt	nt
O=C(Nc1nc2c(s1)CN(Cc1ccccc1)CC2)C1CCC1	22	-2	-3	3	nt	nt
CC(C)Cn1c(=O)c2c(nc3n2CC(C)CN3Cc2ccccc2)n(C)c1=O (stereo not given)	15	3	3	-5	nt	nt
CCOC(=O)N1CCN(Cc2nc(-c3ccc(C)cc3)no2)CC1	-7	-2	16*	-1	16*	8
Nc1cc(C(=O)OCC(=O)NNC(=O)c2cccs2)ccc1Cl	-2	4	3	-1	nt	nt
COCCNC(=O)c1cccc(OC2CCN(Cc3ccc(OC(F)F)cc3)CC2)c1	-11	7	-2	4	nt	nt
CC(C)(C)NC(=O)NC(=O)COC(=O)c1ccc(OC(F)(F)F)cc1	6	2	14*	3	1	-10
O=C(Nc1cccc(OC(F)(F)F)c1)c1ccc(-c2cccnc2)c2ccoc12	-1	0	14*	8	3	-10
CCOC(=O)c1ccc(Nc2cc(C)nc3ncnn23)cc1	-12	-32	4	1	nt	nt
Cn1c(Cc2ccccc2)nnc1SCC(=O)Nc1ccccc1	6	-2	-6	4	nt	nt
O=C(/C=C/[C@H]1O[C@@H](n2ccc(=O)[nH]c2=O)[C@H](O)[C@@H]1O)NCCN1CCOCC1	18	4	2	2	nt	nt
COc1cccc(C(=O)NNc2c3ccccc3nc3ccccc23)c1	4	22	-2	3	nt	nt
Cc1ccc(-c2c(C#N)c(N)n(-c3ccc(Cl)cc3)c(=O)c2C#N)cc1	-8	1	14*	3	-3	-7
O=C(C=Cc1ccccc1Cl)c1ccccc1	-5	-1	-6	6	nt	nt
CCCCCC[C@@H](CC)CN(C(=O)Oc1ccccc1)c1ccccc1	nt	nt	15*	-2	13	7
CC(=O)Nc1cc(-c2ccccc2N(C)C)cn2c(-c3cccc(C(F)(F)F)c3)cnc12	31	-67	21*	3	-3	-1
CCOC(=O)C1=CCN(S(=O)(=O)c2cccc(Cl)c2)C1c1cccc(Cl)c1 (stereo not given)	nt	nt	16*	-1	-5	-9
Cc1ccccc1S(=O)Cc1ccc(C(=O)NC2CCN(Cc3ccccc3)CC2)o1 (stereo not given)	9	0	14*	-10	5	-4
Cn1c(=O)c2[nH]c(-c3ccccc3)c(O)c2n(C)c1=O	-6	-49	17*	1	5	-1
